ChEMBL document CHEMBL4038331 (J Med Chem, 2017)
Active and inactive are the calls of the source. No cut-off for these calls is given here.

What was measured:
HepG2 [1] = experiment: Antioxidant activity in human HepG2 cells assessed as intracellular GSH content per ug of protein at 2.5 uM after 48 hrs by HPLC analysis (reference value: 17.81 nmol); format: functional
Liver [2] = experiment: Increase in oligomycin-inhibited respiration in rat liver mitochondria after 5 mins in presence of glutamate/malate; format: functional
Summary of the method: (§1)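 Glutamate/malate (10/5 mM) or succinate (5 mM) was the substrate, with compound 2.5–10 μM for 5 min (state 2). ADP was added (125 nmol glutamate/malate; 75 nmol succinate), then oligomycin 2 μg/mL, then FCCP 1 μM. RCR and ADP/O were calculated. Seven experiments.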

HepG2 [3] = experiment: Cytotoxicity against human HepG2 cells assessed as chromatin condensation at 2.5 uM after 48 hrs Hoechst 33342-staining based epifluorescence microscopic analysis; format: cell-based; conditions: hepg2, 48 h
Summary of the method: (§2)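 HepG2 cells on coverslips (8 × 10^4 cells/2 mL) were treated 48 h. In the last 30 min, cells were stained with TMRM (100 nM) and Hoechst 33342 (1 μg/mL) in HBSS pH 7.4 at 37 °C in the dark. Live cells were imaged by fluorescence microscopy, four random fields per well, three experiments.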

Liver [4] = experiment: Induction of membrane hyperpolarization in rat liver mitochondria assessed as change in repolarization potential at 2.5 uM; format: functional
Summary of the method: (§3)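 Safranine (5 μM) fluorescence (ex 495/em 586 nm) at 25 °C. Rat liver mitochondria (0.5 mg/2 mL) were in 200 mM sucrose, 1 mM KH2PO4, 10 mM Tris pH 7.4, 10 μM EGTA with glutamate/malate or succinate, after 5 min with 2.5–10 μM. ADP 25 nmol depolarised, then FCCP 1 μM was added. A valinomycin calibration in K+-free medium was used, five experiments.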

Liver [5] = experiment: Induction of basal respiration in rat liver mitochondria measured 5 mins after ADP phosphorylation in presence of succinate; format: functional; summary of the method: as §1
Liver [6] = experiment: Decrease in oxidative phosphorylation efficiency in rat liver mitochondria assessed as reduction in coupling between ATP systhesis and oxygen consumption after 5 mins in presence of succinate; format: functional; summary of the method: as §1
Liver [7] = experiment: Induction of basal oxygen consumption under nonphosphorylative conditions in rat liver mitochondria after 5 mins in presence of glutamate/malate; format: functional; summary of the method: as §1
Liver [8] = experiment: Drug uptake in rat liver intra-mitochondria at 1 uM in presence of succinate/valinomycin by TPP+-based electrode assay; format: ADME, tissue-based
Summary of the method: (§4)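 TPP+-selective electrode with rat liver mitochondria (0.5 mg/mL) in 120 mM KCl, 10 mM HEPES pH 7.2, 1 mM EGTA at 37 °C with rotenone 1.5 μM. Five 1 μM additions calibrated the electrode, then succinate 10 mM was added, then valinomycin 0.2 μg/mL. The accumulation ratio assumed a matrix volume of ~0.5 μL/mg with a binding correction.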

Liver [9] = experiment: Induction of ADP-stimulated respiration in rat liver mitochondria after 5 mins in presence of succinate; format: functional; summary of the method: as §1
Liver [10] = experiment: Increase in oligomycin-inhibited respiration in rat liver mitochondria after 5 mins in presence of succinate; format: functional; summary of the method: as §1
HepG2 [11] = experiment: Antioxidant activity in human HepG2 cells assessed as reduction in H2O2-induced cell toxicity at 2.5 uM preincubated for 1 hr followed by H2O2 addition for 48 hrs by SRB assay; format: functional, cell-based
Summary of the method: (§5)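 HepG2 cells, grown in high-glucose DMEM with 10% FBS at 37 °C and 5% CO2, seeded at 2 × 10^4 cells/500 μL. Cells were preincubated with compound, then given 250 μM FeSO4 or 250 μM H2O2. Cell mass was read by SRB (fixed, stained, OD 540 nm) as % of untreated control. Four independent experiments.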

[12] = Antioxidant activity assessed as DPPH radical scavenging activity measured every minute for 45 mins; format: functional
Summary of the method: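 DPPH• ethanolic solution diluted to absorbance 0.72 ± 0.02 at 515 nm. Ethanolic test solutions (50–500 μM) were added in triplicate and read at 515 nm. Inhibition was taken against an ethanol blank (100% radical), and IC50 was read from dose–response curves.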

Liver [13] = experiment: Drug uptake in rat liver extra-mitochondria at 1 uM in presence of succinate/valinomycin by TPP+-based electrode assay; format: ADME, tissue-based; summary of the method: as §4
Rattus norvegicus = species: Rattus norvegicus; experiment: Inhibition of mPTP in energized rat liver mitochondria at 2.5 to 10 uM after 5 mins in presence of succinate by spectrophotometric analysis
HepG2 [14] = experiment: Cytotoxicity against human HepG2 cells assessed as mitochondrial depolarization at 2.5 uM after 48 hrs TMRM-staining based epifluorescence microscopic analysis; format: cell-based; conditions: hepg2, 48 h; summary of the method: as §2
Liver [15] = experiment: Induction of basal respiration in rat liver mitochondria measured 5 mins after ADP phosphorylation in presence of glutamate/malate; format: functional; summary of the method: as §1
Liver [16] = experiment: Induction of basal oxygen consumption under nonphosphorylative conditions in rat liver mitochondria after 5 mins in presence of succinate; format: functional; summary of the method: as §1
[17] = Antioxidant activity assessed as GO radical scavenging activity measured for 30 mins in absence of light; format: functional
Summary of the method: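 Ethanolic GO• (5 mM stock) diluted to absorbance 1.00 ± 0.02 at 428 nm. Test solutions (5–75 μM in ethanol) were added in triplicate and read at 428 nm at room temperature. Inhibition was taken against an ethanol blank (100% radical).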

[18] = Lipophilicity of compound in Ag/AgCl-NaCl containing PET membrane assessed as tranfer potential at pH 7; format: physicochemical
Summary of the method: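 Transfer across a liquid–liquid interface on a microporous PET membrane, with 1,6-dichlorohexane organic phase containing BTPPATPBCl. A gelled 2 mM BTPPACl + 2 mM NaCl reference was used, with 10 mM Tris-HCl pH 7.0 aqueous electrolyte.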

[19] = Antioxidant activity assessed as ABTS radical scavenging activity measured each minute for 15 mins by spectrophotometric analysis; format: functional
Summary of the method: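 ABTS•+ generated from 7 mM ABTS plus potassium persulfate, held 16 h dark at room temperature, then diluted in ethanol to absorbance 0.72 ± 0.02. Ethanolic test solutions (10–500 μM) were added to radical solution in triplicate. Inhibition was taken against an ethanol blank (100% radical), and IC50 was read from dose–response curves.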

HepG2 [20] = experiment: Cytotoxicity against human HepG2 cells assessed as reduction in cell density at >2.5 uM after 48 hrs by SRB assay; format: cell-based; conditions: hepg2, 48 h
Liver [21] = experiment: Antioxidant activity in rat liver mitochondria assessed as inhibition of ADP/FeSO4-induced lipid peroxidation at 5 uM preincubated for 5 mins followed by ADP/FeSO4 addition; format: functional
Summary of the method: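 Rat liver mitochondria (2 mg) in 100 mM KCl, 10 mM Tris-HCl pH 7.6, with glutamate/malate (5/2.5 mM) at 37 °C. After 5 min with compound (5 μM), peroxidation was started with ADP/0.1 mM FeSO4. The lag phase of O2 consumption was measured by Clark electrode and expressed as % of control. Six experiments.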

[22] = Induction of mPTP in energized rat liver mitochondria at 2.5 to 10 uM after 5 mins in presence of succinate by spectrophotometric analysis
Liver [23] = experiment: Induction of ADP-stimulated respiration in rat liver mitochondria after 5 mins in presence of glutamate/malate; format: functional; summary of the method: as §1
Liver [24] = experiment: Decrease in oxidative phosphorylation efficiency in rat liver mitochondria assessed as reduction in respiratory control ratio after 5 mins in presence of glutamate/malate; format: functional; summary of the method: as §1
Liver [25] = experiment: Inhibition of ADP-induced membrane depolarization in succinate energized rat liver mitochondria at 5 uM preincubated for 5 mins followed by ADP addition measured by safranine-based spectrofluorometric analysis; format: functional, tissue-based; summary of the method: as §3
HepG2 [26] = experiment: Antioxidant activity in human HepG2 cells assessed as reduction in FeSO4-induced cell toxicity at 2.5 uM preincubated for 1 hr followed by FeSO4 addition for 48 hrs by SRB assay; format: functional, cell-based; summary of the method: as §5
Liver [27] = experiment: Decrease in oxidative phosphorylation efficiency in rat liver mitochondria assessed as reduction in coupling between ATP systhesis and oxygen consumption after 5 mins in presence of glutamate/malate; format: functional; summary of the method: as §1
[28] = Redox potential of compound in Ag/AgCl-NaCl containing phosphate buffer at 0.1 mM at pH 7.4 by cyclic voltammetric analysis
Summary of the method: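 Voltammetry used a glassy carbon working electrode, Pt counter and Ag/AgCl reference. Compound was at 0.1 mM final (10 mM ethanolic stock) in pH 7.4 potassium phosphate electrolyte.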

Liver [29] = experiment: Ratio of drug level in rat liver intra-mitochondria to extra-mitochondria at 1 uM in presence of succinate/valinomycin by TPP+-based electrode assay; format: ADME, tissue-based; summary of the method: as §4
HepG2 [30] = experiment: Cytotoxicity against human HepG2 cells assessed as depletion of intracellular GSH content at 2.5 uM after 48 hrs by HPLC analysis; format: cell-based; conditions: hepg2, 48 h
Summary of the method: (§6)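 HepG2 cells (4 × 10^5 per 100 mm dish) were incubated 48 h, collected and stored at −80 °C in PBS. Reduced GSH was measured by reverse-phase HPLC with detection at 515 nm and expressed as nmol GSH/μg protein. Four experiments.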

[31] = Iron chelating activity in ammonium acetate buffer assessed as inhibition of [Fe(ferrozine)3]2+ formation at 100 uM at pH 6.7 measured after 10 mins by spectrophotometric analysis
Summary of the method: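 Ferrozine assay in ammonium acetate buffer pH 6.7. Compound (100 μM) plus ammonium iron(II) sulfate (20 μM) for 10 min, read at 562 nm. Ferrozine was added, incubated 10 min at 37 °C, and re-read at 562 nm. The first reading was subtracted, with a DMSO blank and EDTA = 100%. Three experiments.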

HepG2 [32] = experiment: Cytotoxicity against human HepG2 cells assessed as chromatin condensation at 100 uM after 48 hrs Hoechst 33342-staining based epifluorescence microscopic analysis; format: cell-based; conditions: hepg2, 48 h; summary of the method: as §2
HepG2 [33] = experiment: Cytotoxicity against human HepG2 cells assessed as mitochondrial depolarization at 100 uM after 48 hrs TMRM-staining based epifluorescence microscopic analysis; format: cell-based; conditions: hepg2, 48 h; summary of the method: as §2
HepG2 [34] = experiment: Cytotoxicity against human HepG2 cells assessed as depletion of intracellular GSH content at 100 uM after 48 hrs by HPLC analysis; format: cell-based; conditions: hepg2, 48 h; summary of the method: as §6
HepG2 [35] = experiment: Antioxidant activity in human HepG2 cells assessed as reduction in FeSO4-induced cell toxicity at 100 uM preincubated for 1 hr followed by FeSO4 addition for 48 hrs by SRB assay; format: functional, cell-based; summary of the method: as §5
HepG2 [36] = experiment: Cytotoxicity against human HepG2 cells assessed as reduction in cell density at 0.5 to 100 uM after 48 hrs by SRB assay; format: cell-based; conditions: hepg2, 48 h
HepG2 [37] = experiment: Antioxidant activity in human HepG2 cells assessed as reduction in H2O2-induced cell toxicity at 100 uM preincubated for 1 hr followed by H2O2 addition for 48 hrs by SRB assay; format: functional, cell-based; summary of the method: as §5
HepG2 [38] = experiment: Antioxidant activity in human HepG2 cells assessed as intracellular GSH content per ug of protein at 100 uM after 48 hrs by HPLC analysis (reference value: 17.81 nmol); format: functional

SMILES	Activity (Liver [2])	Activity (Liver [5])	Activity (Liver [6])	Activity (Liver [7])	Drug uptake (Liver [8])	Activity (Liver [9])	Activity (Liver [10])	IC50 [12]	Drug uptake (Liver [13])	Activity (Liver [15])	Activity (Liver [16])	IC50 [17]	Activity [18]	IC50 [19]	inhibition (Liver [21])	Activity (Liver [23])	Activity (Liver [24])	Activity (Liver [27])	Activity [28]	Ratio (Liver [29])	also measured
CS(=O)(=O)[O-].O=C(/C=C/c1ccc(O)c(O)c1)NCCCCCCCCCC[P+](c1ccccc1)(c1ccccc1)c1ccccc1	Dose-dependent effect	Dose-dependent effect	Dose-dependent effect	Dose-dependent effect	4.7 mM	Dose-dependent effect	Dose-dependent effect	25.9 µM	1.9 µM	Dose-dependent effect	Dose-dependent effect	2.7 µM	0.291 V	23.5 µM	Active	Dose-dependent effect	Dose-dependent effect	Dose-dependent effect	0.174 V	2700	Activity (HepG2 [1]): 20.85 nmol; Activity (HepG2 [3]): Non-Toxic; Activity (Liver [4]): 10 mV; inhibition (HepG2 [11]): Active; inhibition (Rattus norvegicus): Active; Activity (HepG2 [14]): Non-Toxic; Activity (HepG2 [20]): Toxic; Activity [22]: Non-Toxic; inhibition (Liver [25]): Active; inhibition (HepG2 [26]): Active; Activity (HepG2 [30]): Non-Toxic
CS(=O)(=O)[O-].O=C(/C=C/c1cc(O)c(O)c(O)c1)NCCCCCC[P+](c1ccccc1)(c1ccccc1)c1ccccc1	Dose-dependent effect	Dose-dependent effect	Dose-dependent effect	Dose-dependent effect	2 mM	Dose-dependent effect	Dose-dependent effect	19 µM	2.4 µM	Dose-dependent effect	Dose-dependent effect	3.1 µM	0.498 V	12.2 µM	Active	Dose-dependent effect	Dose-dependent effect	Dose-dependent effect	0.034 V	2100	inhibition [31]: Active; Activity (HepG2 [32]): Non-Toxic; Activity (HepG2 [33]): Non-Toxic; Activity (HepG2 [34]): Non-Toxic; inhibition (HepG2 [35]): Active; Activity (HepG2 [36]): Non-Toxic; inhibition (HepG2 [37]): Active; Activity (HepG2 [38]): 26.94 nmol
